This note sets out measurements from PMC8733272 (iScience, 2021).

The target of data set [1] is T1, N-terminally tagged WT-Parkin (Homo sapiens, UniProt O60260).
T1 sequence (O60260 1-465): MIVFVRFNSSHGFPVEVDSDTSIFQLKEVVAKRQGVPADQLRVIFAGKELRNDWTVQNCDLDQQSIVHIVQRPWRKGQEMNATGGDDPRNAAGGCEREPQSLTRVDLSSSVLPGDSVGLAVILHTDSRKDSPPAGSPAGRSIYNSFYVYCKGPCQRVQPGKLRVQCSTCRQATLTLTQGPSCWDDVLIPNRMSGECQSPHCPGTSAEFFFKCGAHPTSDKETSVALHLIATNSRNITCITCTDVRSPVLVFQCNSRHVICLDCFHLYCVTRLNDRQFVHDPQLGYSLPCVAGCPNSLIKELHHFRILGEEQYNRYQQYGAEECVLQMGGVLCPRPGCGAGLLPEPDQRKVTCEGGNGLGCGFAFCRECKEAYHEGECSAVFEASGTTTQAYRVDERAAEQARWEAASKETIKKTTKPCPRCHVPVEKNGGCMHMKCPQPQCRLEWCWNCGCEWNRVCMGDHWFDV
As to the kind of experiment: In vitro ubiquitin vinyl sulfone. In kind it is biochemical. To be noted: 3 μM pUb, 2 h, no E1, E2 or ATP. The method, boiled down: (§1)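 Tagged Parkin (WT or W403A), 2 μM, incubated with 10 μM Ub-VS and 3 μM pUb. Test compound at 0, 0.09, 0.27, 0.8, 2.5, 7.4, 22.2, 66.7 and 200 μM. Buffer: 50 mM HEPES, 150 mM NaCl, 1 mM TCEP, pH 8.0. Final DMSO 2% (v/v).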

Data set [2] concerns the target T2, N-terminally tagged W403A-Parkin (Homo sapiens, UniProt O60260, W403A).
T2 sequence (O60260 1-465 W403A): T1 sequence (O60260 1-465) with W403A
The experiment in a line: In vitro ubiquitin vinyl sulfone. In kind it is biochemical. To be noted: 3 μM pUb, 1 h. The gist of the method: as §1

For data set [3], the target named is T3, WT-Parkin (Homo sapiens, UniProt O60260).
T3 sequence (O60260 1-465): T1 sequence (O60260 1-465)
The experiment in a line: Parkin autoubiquitination by Western blot. To be noted: 5 min reaction at 37°C. In kind it is biochemical. The gist of the method: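 Untagged WT-Parkin was pre-incubated 30 min at 37°C with E1, E2 and test compound; the 2X mix held 40 nM E1, 800 nM E2 and 100 nM Parkin. Then 2X substrate mix was added (760 nM fluorescein-Ub, 50 μM ubiquitin, 10 μM pUb, 2 mM ATP) in HEPES pH 7.4 buffer with 1% DMSO, in 40 μL. Stopped after 5 min with SDS sample buffer; polyubiquitin smears were read by Western blot.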
A general note: A western blot detects proteins with antibodies after separation by electrophoresis.

Data set [4] has as its target T4, WT-Parkin (substrate His-Miro1 186-591) (Homo sapiens, UniProt O60260).
T4 sequence (O60260 1-465): T1 sequence (O60260 1-465)
The experiment in a line: Miro1 ubiquitination assay by Western blot. In kind it is biochemical. To be noted: His-Miro1 (186-591) substrate. The method, boiled down:
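Run as the TR-FRET reaction with untagged WT-Parkin. Test compound was pre-incubated 30 min with E1, E2, Parkin and His-Miro1 186-591 (250 nM final); the 2X mix held 40 nM E1, 800 nM E2 and 100 nM Parkin. After 20 min the reaction was stopped in SDS sample buffer, then run on 4–12% bis-tris SDS-PAGE, PVDF transfer and IR-dye secondary imaging.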

The target in data set [5] is T3, WT-Parkin. As to the kind of experiment: Parkin catalytic poly-auto-Ub TR-FRET assay. In kind it is biochemical. To be noted: for activity in TR-FRET autoubiquitination assay: WT-Parkin with pUb.
In data set [6] the test system is SH-SY5Y cells expressing the MitoQC construct. The experiment in a line: MitoQC mitophagy assay. To be noted: 1 h pre-incubation, Antimycin + Oligomycin. In kind it is cell-based. The gist of the method:
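SH-SY5Y cells carrying MitoQC were seeded at 1.6×10^4 cells/well on attachment factor and recovered 72 h. Cells were pre-treated 1 h with test compound, then given 5 μM Antimycin + 10 μM Oligomycin or DMSO for 8 h unless stated otherwise. Fixed in 2% PFA on ice 30 min, DAPI-stained, and imaged at 64x (25 fields, 4 replicate wells). mCherry puncta (mitolysosomes) were counted.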

The target in data set [7] is Human MDR1 efflux transporter (MDCK-MDR1 cells) (Homo sapiens, UniProt P08183). As to the kind of experiment: MDCK-MDR1 bidirectional permeability / efflux. To be noted: average of inward and outward permeability. In kind it is in vitro ADME. The method, boiled down: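 MDCK-MDR1 cells were seeded at 0.28×10^6 cells/mL on the apical side of transwell inserts and grown 7 days, with two media changes. Monolayers were rinsed in HBSS/1% HEPES pH 7.4. 1 μM test compound was added to the donor side (A>B and B>A); receivers held buffer with 1% BSA. Plates were shaken 2 h at 37°C. Donor was sampled at 0 and 120 min, receiver at 2 h, and quenched with acetonitrile plus internal standard for LC-MS/MS. Post-assay TEER had to exceed 430 ohm∗cm2. Papp = (dQ/dt)(1/C0)(1/A); ER = Papp B>A / Papp A>B.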
Chain of Human MDR1 efflux transporter (MDCK-MDR1 cells) (P08183 whole entry): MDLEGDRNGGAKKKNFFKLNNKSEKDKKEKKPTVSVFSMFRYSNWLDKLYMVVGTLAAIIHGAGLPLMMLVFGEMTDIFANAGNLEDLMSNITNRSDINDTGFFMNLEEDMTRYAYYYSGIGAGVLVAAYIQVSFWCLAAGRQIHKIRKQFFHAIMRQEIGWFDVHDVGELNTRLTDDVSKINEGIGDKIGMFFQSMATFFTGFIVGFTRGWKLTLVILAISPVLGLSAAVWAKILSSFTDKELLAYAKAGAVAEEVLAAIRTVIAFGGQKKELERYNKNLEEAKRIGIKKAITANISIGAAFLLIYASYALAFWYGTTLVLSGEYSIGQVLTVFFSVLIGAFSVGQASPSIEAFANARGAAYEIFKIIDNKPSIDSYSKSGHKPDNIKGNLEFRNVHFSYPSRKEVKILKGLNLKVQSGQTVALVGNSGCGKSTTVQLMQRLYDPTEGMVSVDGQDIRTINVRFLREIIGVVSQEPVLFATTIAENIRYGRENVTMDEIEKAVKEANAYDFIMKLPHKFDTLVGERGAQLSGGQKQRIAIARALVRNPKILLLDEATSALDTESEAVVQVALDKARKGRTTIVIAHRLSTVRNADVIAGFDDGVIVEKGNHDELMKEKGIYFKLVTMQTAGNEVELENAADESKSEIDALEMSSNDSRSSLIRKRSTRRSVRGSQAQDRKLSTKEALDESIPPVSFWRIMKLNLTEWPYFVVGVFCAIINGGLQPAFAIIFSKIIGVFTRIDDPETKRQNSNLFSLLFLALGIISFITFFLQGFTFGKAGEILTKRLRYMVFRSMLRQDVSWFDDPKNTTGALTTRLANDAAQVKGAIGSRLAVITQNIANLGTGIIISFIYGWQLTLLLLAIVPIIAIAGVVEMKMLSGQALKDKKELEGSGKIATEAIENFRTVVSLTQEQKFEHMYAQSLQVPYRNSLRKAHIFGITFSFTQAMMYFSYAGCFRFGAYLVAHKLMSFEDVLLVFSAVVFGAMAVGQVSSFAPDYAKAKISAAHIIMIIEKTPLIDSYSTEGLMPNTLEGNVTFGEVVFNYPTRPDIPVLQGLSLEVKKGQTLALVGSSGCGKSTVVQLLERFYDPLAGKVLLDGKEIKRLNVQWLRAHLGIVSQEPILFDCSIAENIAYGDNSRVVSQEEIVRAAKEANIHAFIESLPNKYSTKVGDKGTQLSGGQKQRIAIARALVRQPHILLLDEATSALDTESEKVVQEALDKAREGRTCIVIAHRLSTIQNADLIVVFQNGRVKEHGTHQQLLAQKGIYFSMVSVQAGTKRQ

The target of data set [8] is N-terminally tagged W403A-Parkin (UniProt O60260).

Residue numbers refer to the chain shown, from its start. Where only a bound is given, the exact number is not on record here.

Turning to `CO[C@@H](C(=O)N1Cc2c(-c3ccc(C(=O)N4CCCc5ccccc54)cc3)cnn2C[C@H]1C(C)C)c1cnn(C)c1` (single isomer, unassigned) [BIO-2007818], the “Ub-VS charging of WT-Parkin” value in data set [1] is “to a lesser extent”. In data set [2], the “Ub-VS charging of W403A-Parkin” value is “to a lesser extent”. Besides, in data set [3], the “Parkin autoubiquitination by Western blot” value is “reduced ability to induce Parkin autoubiquitination”. In data set [4], the “Miro1 ubiquitination by Western blot” value is on record as “reduced ability”.
Take `CO[C@H](C(=O)N1Cc2c(-c3ccc(C(=O)N4CCCc5ccccc54)cn3)cnn2C[C@H]1C(C)C)c1cnn(C)c1` (single isomer, unassigned) [BIO-2007967]: in data set [5] (EC50 (μM), WT-Parkin, 5 μM pUb, averaged technical replicates n = 2), the EC50 is under 0.2 µM.
Turning to `CO[C@H](C(=O)N1Cc2c(-c3ccc(C(=O)N4CCCc5ccccc54)cc3)cnn2C[C@H]1C(C)C)c1ccccc1` (single isomer, unassigned) [BIO-2008550], in data set [6], the “effect on mitophagy, MitoQC” value is on record as “no enhanced MitoQC activity”.
In the case of `CC(C)[C@H]1Cn2ncc(-c3ccc(C(=O)N4CCCc5ccccc54)cc3)c2CN1C(=O)Cc1ccccc1` [BIO-1966560, (S)-1-(6-isopropyl-3-(4-(1,2,3,4-tetrahydroquinoline-1-carbonyl)phenyl)-6,7-dihydropyrazolo[1,5-a]pyrazin-5(4H)-yl)-2-phenylethan-1-one], the “activity in TR-FRET autoubiquitination assay” value (“activity” below) in data set [5] was “inactive”.
Take `CC(C)[C@@H]1Cn2ncc(-c3ccc(C(=O)N4CCCc5ccccc54)cc3)c2CN1C(=O)Cc1ccccc1` [BIO-1966561, (R)-1-(6-isopropyl-3-(4-(1,2,3,4-tetrahydroquinoline-1-carbonyl)phenyl)-6,7-dihydropyrazolo[1,5-a]pyrazin-5(4H)-yl)-2-phenylethan-1-one]: the “potency improvement (fold) over parent analog” value in data set [5] (from TR-FRET EC50) worked out at 5 fold.
Regarding `C[C@H](C(=O)N1Cc2c(-c3ccc(C(=O)N4CCCc5ccccc54)cc3)cnn2C[C@H]1C)c1ccccc1` [BIO-1967173, (S)-1-((R)-6-methyl-3-(4-(1,2,3,4-tetrahydroquinoline-1-carbonyl)phenyl)-6,7-dihydropyrazolo[1,5-a]pyrazin-5(4H)-yl)-2-phenylpropan-1-one], the “effect on mitophagy, MitoQC” value in data set [6] is recorded as “no enhanced MitoQC activity”.
For the compound `C[C@@H]1Cn2ncc(-c3ccc(C(=O)N4CCCc5ccccc54)cc3)c2CN1C(=O)[C@H](C)c1ccccc1` [BIO-1967174, (R)-1-((R)-6-methyl-3-(4-(1,2,3,4-tetrahydroquinoline-1-carbonyl)phenyl)-6,7-dihydropyrazolo[1,5-a]pyrazin-5(4H)-yl)-2-phenylpropan-1-one], the “activity” value in data set [5] is listed as “weakly active”. Further, the “Miro1 ubiquitination by Western blot” value in data set [4] is reported as “enhance the rate of monoubiquitination of Miro1 substrate to a level comparable to that of W403A-Parkin”.
In the case of `C[C@H](C(=O)N1Cc2c(-c3ccc(C(=O)N4CCCc5ccccc54)cc3)cnn2C[C@@H]1C)c1ccccc1` [BIO-1968010, (S)-1-((S)-6-methyl-3-(4-(1,2,3,4-tetrahydroquinoline-1-carbonyl)phenyl)-6,7-dihydropyrazolo[1,5-a]pyrazin-5(4H)-yl)-2-phenylpropan-1-one], the “activity” value in data set [5] was “inactive”.
In the case of `C[C@@H](C(=O)N1Cc2c(-c3ccc(C(=O)N4CCCc5ccccc54)cc3)cnn2C[C@@H]1C)c1ccccc1` [BIO-1968011, (R)-1-((S)-6-methyl-3-(4-(1,2,3,4-tetrahydroquinoline-1-carbonyl)phenyl)-6,7-dihydropyrazolo[1,5-a]pyrazin-5(4H)-yl)-2-phenylpropan-1-one], the “activity” value in data set [5] is “inactive”.
For the compound `Cc1n[nH]c(CC(=O)N2Cc3c(-c4ccc(C(=O)N5CCCc6ccccc65)cc4)cnn3C[C@H]2C)n1` [BIO-1984542, (R)-2-(3-methyl-1H-1,2,4-triazol-5-yl)-1-(6-methyl-3-(4-(1,2,3,4-tetrahydroquinoline-1-carbonyl)phenyl)-6,7-dihydropyrazolo[1,5-a]pyrazin-5(4H)-yl)ethan-1-one], in data set [1], the “Ub-VS charging of WT-Parkin” value is “no significant activity”. In addition, the “MDR1-MDCK avg (average of Papp AB/BA)” value in data set [7] turned out to be 4.4 ×10⁻⁶ cm/s. Also, the “activity” value in data set [5] is “inactive”. Also, in data set [3], the “Parkin autoubiquitination by Western blot” value was “inactive”. The “Miro1 ubiquitination by Western blot” value in data set [4] was “inactive”.
As to “Phospho-ubiquitin (pUb): Human Recombinant pSer65-Ubiquitin (from UniProt P0CG48 1-76) (natural protein)”, the EC50 of pUb for Ub-VS charging of W403A-Parkin (gel shift), without BIO-2007817 in data set [8] came out at 5.4 μM.

What is called EC50 is the midpoint of the concentration-response curve. Low readings indicate higher potency in that assay, high ones lower potency in that assay.
